Tests used:
Canis familiaris [1] = test: Percent reduction of histamine stimulated gastric acid secretion in adult mongrel dog after intravenous administration at 5 mg/kg.; assay type: functional, Canis lupus familiaris, Stomach
In short: (§1)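 Heidenhain-pouch mongrel dogs given histamine infusion at 0.4 (μg/kg)/min. Compound given iv 1 h after infusion start. 30-min collections, volume recorded and aliquot titrated for acid. AO = volume × acid concentration, summed for 3 h post-dose and divided by 3-h control AO from the same dog. % inhibition = 100 − percent of control. Usually one dog per compound.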

Rattus norvegicus = test: Percent reduction of gastric acid secretion in pylorus ligated rat after intraperitoneal administration at 40 mg/kg.; assay type: functional, Stomach
In short: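 Male Charles River CD outbred albino rats, 150-200 g, pylorus ligated; compound dissolved in 2.5% Tween 80 and given ip (0.5 mL/200 g) at ligation. Stomachs removed after 4 h. Gastric content volume recorded, acid titrated with 0.1 N NaOH to pH 7.0, AO in mequiv/4 h. Six rats per compound, eight controls; % inhibition = 100 − 100×(mean test AO/mean control AO); Student's t test.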

Canis familiaris [2] = test: Percent reduction of histamine stimulated gastric acid secretion in adult mongrel dog after peroral administration of compound at 8 mg/kg; assay type: functional, Canis lupus familiaris, Stomach; settings: route oral
In short: (§2)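 Heidenhain-pouch mongrel dogs given histamine infusion at 0.4 (μg/kg)/min. Compound given orally by gavage 1 h after infusion start. 30-min secretions collected and titrated for acid. AO = volume × acid concentration, summed over 3 h after dosing and expressed against 3-h control AO in the same dog. % inhibition = 100 − percent of control. Usually a single dog.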

Canis familiaris [3] = test: Percent reduction of histamine stimulated gastric acid secretion in adult mongrel dog after peroral administration of compound at 8 mg/kg; Animal vomited upon compound administration; assay type: functional, organism-based; set-up: dose 8 mg/kg; settings: Canis lupus familiaris, Stomach; in short: as §2
Canis familiaris [4] = test: Percent reduction of histamine stimulated gastric acid secretion in adult mongrel dog after intravenous administration of compound at 5 mg/kg; stimulated gastric acid secretion; assay type: functional, organism-based; set-up: dose 5 mg/kg; settings: Canis lupus familiaris, Stomach; in short: as §1

SMILES | Reduction (Canis familiaris [1]) [%] | Reduction (Rattus norvegicus) [%] | Reduction (Canis familiaris [2]) [%] | Reduction (Canis familiaris [3]) | Reduction (Canis familiaris [4])
Cl.NCCSC1c2ccccc2Oc2ncccc21 (stereo not drawn) | <30 | <30 | – | – | –
COc1ccc2c(c1)C(SCCN1CCCCC1)c1ccccc1O2.Cl (stereo not drawn) | <30 | 73 | – | – | –
Cc1ccc2c(c1)C(SCCCN)c1ccccc1O2.Cl (stereo not drawn) | 80 | 100 | <50 | – | –
Cl.Clc1cccc2c1Oc1ccccc1C2SCCN1CCOCC1 (stereo not drawn) | 42 | 86 | – | – | –
Cl.NCCCSC1c2ccccc2Oc2c(Cl)cccc21 (stereo not drawn) | 33 | 99 | – | – | –
Cl.c1ccc2c(c1)Oc1ccccc1C2SCCN1CCCCC1 | <30 | 98 | – | – | –
Cc1cccc2c1Oc1ccccc1C2SCCCN.Cl (stereo not drawn) | 87 | 71 | – | Animal vomited upon compound administration | –
Cl.c1ccc2c(c1)Oc1ncccc1C2SCCN1CCOCC1 (stereo not drawn) | 66 | 64 | – | – | –
COc1ccc2c(c1)C(SCCN1CCOCC1)c1ccccc1O2.Cl (stereo not drawn) | – | 94 | – | – | stimulated gastric acid secretion
COc1ccc2c(c1)Oc1ccccc1C2SCCN1CCOCC1.Cl (stereo not drawn) | 77 | 44 | <30 | – | –
Cl.c1ccc2c(c1)Oc1ccccc1C2SCCCN1CCCCC1 | 30 | 88 | – | – | –
Cl.Clc1ccc2c(c1)Oc1ccccc1C2SCCN1CCCCC1 (stereo not drawn) | <30 | 80 | – | – | –
Cl.NCCSC1c2ccccc2Oc2ccccc21 | <30 | 35 | – | – | –
Cl.NCCCSC1c2ccccc2Oc2cc(Cl)ccc21 (stereo not drawn) | <30 | 79 | – | – | –
Cl.NCCCSC1c2ccccc2Oc2ccc(Cl)cc21 (stereo not drawn) | 39 | 89 | – | – | –
Cc1ccc2c(c1)C(SCCN1CCOCC1)c1ccccc1O2.Cl (stereo not drawn) | 50 | 93 | – | – | –
CN(C)CCSC1c2ccccc2Oc2ncccc21.Cl (stereo not drawn) | <30 | 79 | – | – | –

SMILES | Reduction (Canis familiaris [1]) [%] | Reduction (Rattus norvegicus) [%] | Reduction (Canis familiaris [2]) [%] | Reduction (Canis familiaris [3]) | Reduction (Canis familiaris [4])
Cl.c1ccc2c(c1)Oc1ccccc1C2SCCN1CCOCC1 | 56 | 93 | <30 | – | –
COc1ccc2c(c1)C(SCCN(C)C)c1ccccc1O2.Cl (stereo not drawn) | <30 | 63 | – | – | –
Cl.Clc1ccc2c(c1)Oc1ccccc1C2SCCN1CCOCC1 (stereo not drawn) | 39 | 70 | – | – | –
CN(C)CCSC1c2ccccc2Oc2ccc(Cl)cc21.Cl (stereo not drawn) | <30 | 55 | – | – | –
Cl.c1ccc2c(c1)Oc1ncccc1C2SCCCN1CCOCC1 (stereo not drawn) | – | 62 | – | – | –
Cc1cccc2c1Oc1ccccc1C2SCCN1CCCCC1.Cl (stereo not drawn) | <30 | 85 | – | – | –
Cc1ccc2c(c1)C(SCCN1CCCCC1)c1ccccc1O2.Cl (stereo not drawn) | <30 | 88 | – | – | –
Cl.NCCCSC1c2ccccc2Oc2ccccc21 | 68 | 44 | – | Animal vomited upon compound administration | –
Cl.Clc1cccc2c1Oc1ccccc1C2SCCN1CCCCC1 (stereo not drawn) | 44 | 87 | – | – | –
Cl.c1ccc2c(c1)Oc1ccccc1C2SCCCN1CCOCC1 | 47 | 98 | – | – | –
CN/C(=N\CCSCc1nc[nH]c1C)NC#N [CIMETIDINE] | 84 | 74 | 86 | – | –
Cl.c1ccc2c(c1)Oc1ncccc1C2SCCN1CCCCC1 (stereo not drawn) | 63 | 61 | <30 | – | –
COc1ccc2c(c1)Oc1ccccc1C2SCCN1CCCCC1.Cl (stereo not drawn) | <58 | 47 | <30 | – | –
Cc1cccc2c1Oc1ccccc1C2SCCN1CCOCC1.Cl (stereo not drawn) | <30 | 71 | – | – | –
CN(C)CCSC1c2ccccc2Oc2ccccc21.Cl | <30 | 65 | – | – | –
Cl.NCCSC1c2ccccc2Oc2ccc(Cl)cc21 (stereo not drawn) | <30 | 74 | – | – | –

Reference: ChEMBL document CHEMBL1121674, “Gastric antisecretory agents. 2. Antisecretory activity of 9-[(aminoalkyl)thio]-9H-xanthenes and 5-[(aminoalkyl)thio]-5H-[1]benzopyrano[2,3-b]pyridines” (1981)
